Assays:
Neuraminidase [1] = biological target: T1, Neuraminidase (Influenza A virus, UniProt B4URF0); experiment: Inhibition of influenza A virus (A/Guangdong/376/2001(H1N1)) neuraminidase infected in chick embryo using MUNANA as substrate after 1 hr by spectrophotometric analysis
Neuraminidase [2] = biological target: T1, Neuraminidase; experiment: Inhibition of Influenza A virus (A/Indonesia/5/2005(H5N1)) neuraminidase infected in chick embryo using MUNANA as substrate after 1 hr by spectrophotometric analysis
Neuraminidase [3] = biological target: T1, Neuraminidase; experiment: Inhibition of Influenza A virus (A/Sydney/5/1997(H3N2)) neuraminidase infected in chick embryo using MUNANA as substrate after 1 hr by spectrophotometric analysis
[4] = biological target: Neuraminidase (Influenza A virus) (UniProt B4URF0); experiment: Inhibition of influenza A virus (A/Guangdong/376/2001(H1N1)) neuraminidase infected in chick embryo using MUNANA as substrate at 1 uM after 1 hr by spectrophotometric analysis
Neuraminidase (Influenza A virus), sequence (B4URF0 as listed by the source): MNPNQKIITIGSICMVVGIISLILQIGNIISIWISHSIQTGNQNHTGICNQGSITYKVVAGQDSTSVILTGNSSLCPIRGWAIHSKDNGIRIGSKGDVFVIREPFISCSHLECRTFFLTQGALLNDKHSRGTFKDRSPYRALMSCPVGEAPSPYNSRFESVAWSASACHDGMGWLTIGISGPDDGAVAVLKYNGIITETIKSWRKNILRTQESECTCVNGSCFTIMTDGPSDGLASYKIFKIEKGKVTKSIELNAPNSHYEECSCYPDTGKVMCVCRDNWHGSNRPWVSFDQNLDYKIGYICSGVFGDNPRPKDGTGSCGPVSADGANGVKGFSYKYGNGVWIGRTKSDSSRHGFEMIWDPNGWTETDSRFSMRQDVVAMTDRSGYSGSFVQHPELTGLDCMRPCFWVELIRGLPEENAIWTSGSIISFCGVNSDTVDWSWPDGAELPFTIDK

Neuraminidase [5] = biological target: T1, Neuraminidase; experiment: Inhibition of Influenza A virus […]/78(H1N1) neuraminidase
Neuraminidase [6] = biological target: T1, Neuraminidase; experiment: Inhibition of Influenza A virus H5N1 neuraminidase
Neuraminidase [7] = biological target: T1, Neuraminidase; experiment: Inhibition of Influenza A virus Mississippi/1/85(H3N2) neuraminidase
[8] = Cmax in Sprague-Dawley rat at 10 mg/kg, po; type: ADME, organism-based; parameters: dose 10 mg/kg, route oral; details: in vivo
How it was run: (§1)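 Single 10 mg/kg oral dose given to male Sprague-Dawley rats (~250 g), three per group. Blood was sampled via the retrobulbar vein at 0, 5, 15 and 30 min and at 1, 2, 5, 8 and 24 h. Plasma concentrations were measured by LC/MS/MS, and parameters came from noncompartmental analysis of mean plasma concentrations.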

[9] = Terminal half life in Sprague-Dawley rat at 10 mg/kg, iv; type: ADME, organism-based; parameters: dose 10 mg/kg, route intravenous; details: in vivo, read-out: beta t1/2 (converted)
[10] = Volume of distribution at steady state in Sprague-Dawley rat at 10 mg/kg, iv; type: ADME, organism-based; parameters: dose 10 mg/kg, route intravenous; details: in vivo, read-out: Vdss
[11] = Clearance in Sprague-Dawley rat at 10 mg/kg, iv; type: ADME, organism-based; parameters: dose 10 mg/kg, route intravenous; details: in vivo
[12] = Tmax in Sprague-Dawley rat at 10 mg/kg, po; type: ADME, organism-based; parameters: dose 10 mg/kg, route oral; details: in vivo; how it was run: as §1
[13] = Oral bioavailability in Sprague-Dawley rat at 10 mg/kg; type: ADME, organism-based; details: in vivo; how it was run: as §1
[14] = Terminal half life in Sprague-Dawley rat at 10 mg/kg, po; type: ADME, organism-based; parameters: dose 10 mg/kg, route oral; details: in vivo, read-out: beta t1/2 (converted)
How it was run: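 Single 10 mg/kg oral dose given to male Sprague-Dawley rats (~250 g), three per group. Plasma concentrations were measured by LC/MS/MS, and parameters came from noncompartmental analysis of mean plasma concentrations.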

[15] = Volume of distribution at steady state in Sprague-Dawley rat at 2 mg/kg, iv; type: ADME, organism-based; parameters: dose 2 mg/kg, route intravenous; details: in vivo, read-out: Vdss
How it was run: (§2)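 Male Sprague-Dawley rats (~250 g), three per group, given a single 2 mg/kg intravenous dose. Blood samples were drawn via the retrobulbar vein at 0, 5, 15 and 30 min and at 1, 2, 5, 8 and 24 h. Plasma levels were quantified by LC/MS/MS, and parameters were derived by noncompartmental analysis of mean plasma concentrations.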

[16] = Clearance in Sprague-Dawley rat at 2 mg/kg, iv; type: ADME, organism-based; parameters: dose 2 mg/kg, route intravenous; details: in vivo; how it was run: as §2
[17] = Mean residence time in Sprague-Dawley rat at 2 mg/kg, iv; type: ADME, organism-based; parameters: dose 2 mg/kg, route intravenous; details: in vivo; how it was run: as §2
[18] = AUC (0 to 8 hrs) in Sprague-Dawley rat at 2 mg/kg, iv; type: ADME, organism-based; parameters: time < 8 hr, dose 2 mg/kg, route intravenous; details: plasma
How it was run: (§3)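 Male Sprague-Dawley rats (~250 g), three per group. One group received 10 mg/kg orally and the other 2 mg/kg intravenously. Blood was drawn from the retrobulbar vein at 0, 5, 15 and 30 min and at 1, 2, 5, 8 and 24 h. Plasma levels were measured by LC/MS/MS, and parameters were calculated by noncompartmental analysis of mean plasma concentrations.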

[19] = Terminal half life in Sprague-Dawley rat at 2 mg/kg, iv; type: ADME, organism-based; parameters: dose 2 mg/kg, route intravenous; details: in vivo, read-out: beta t1/2 (converted); how it was run: as §2
[20] = Cmax in Sprague-Dawley rat at 2 mg/kg, iv; type: ADME, organism-based; parameters: dose 2 mg/kg, route intravenous; details: in vivo; how it was run: as §2
[21] = Mean residence time in Sprague-Dawley rat at 10 mg/kg, po; type: ADME, organism-based; parameters: dose 10 mg/kg, route oral; details: in vivo; how it was run: as §1
[22] = AUC (0 to 8 hrs) in Sprague-Dawley rat at 10 mg/kg, po; type: ADME, organism-based; parameters: time < 8 hr, dose 10 mg/kg, route oral; details: plasma; how it was run: as §3

T1 sequence (B4URF0 whole entry): as the sequence (B4URF0 as listed by the source) above

Row | SMILES | IC50 (Neuraminidase [1]) | IC50 (Neuraminidase [2]) | IC50 (Neuraminidase [3]) | also measured
1 | CC(=O)N[C@H]1[C@H]([C@H](O)[C@H](O)CO)OC(C(=O)N[C@H](C(=O)O)c2ccccc2)=C[C@@H]1O | 60.5 µM | 74.4 µM | 60 µM | –
2 | CC(=O)N[C@H]1[C@H]([C@H](O)[C@H](O)CO)OC(C(=O)N2CCC[C@@H](C(=O)O)C2)=C[C@@H]1N | 103 µM | 162 µM | 146 µM | –
3 | CC(=O)N[C@H]1[C@H]([C@H](O)[C@H](O)CO)OC(C(=O)NCc2cccc(Cl)c2)=C[C@@H]1NC(=N)N | – | – | – | inhibition [4]: 51%
4 | CC(=O)N[C@H]1[C@H]([C@H](O)[C@H](O)CO)OC(C(=O)O)=C[C@@H]1O [NEU5AC2EN] | – | – | – | IC50 (Neuraminidase [5]): 240 µM; IC50 (Neuraminidase [6]): 0.012 µM; IC50 (Neuraminidase [7]): 52 µM
5 | CC(=O)N[C@H]1[C@H]([C@H](O)[C@H](O)CO)OC(C(=O)N[C@H](C(=O)O)C(C)C)=C[C@@H]1NC(=N)N | 2.14 µM | 4.19 µM | 0.107 µM | –
6 | CC(=O)N[C@H]1[C@H]([C@H](O)[C@H](O)CO)OC(C(=O)N[C@@H](CC(C)C)C(=O)O)=C[C@@H]1O | > 1000 µM | > 1000 µM | 918 µM | –
7 | CC(=O)N[C@H]1[C@H]([C@H](O)[C@H](O)CO)OC(C(=O)O)=C[C@@H]1N=C(N)N [ZANAMIVIR] | – | – | – | Cmax [8]: 60 ng/mL; half-life [9]: 1.1 h; Vd [10]: 0.8 L/kg; clearance [11]: 31.7 mL/min/kg; Tmax [12]: 1.2 h
8 | CC(=O)N[C@H]1[C@H]([C@H](O)[C@H](O)CO)OC(C(=O)NCc2ccc(C)cc2)=C[C@@H]1NC(=N)N | 0.26 µM | 0.28 µM | 0.85 µM | –
9 | CC(=O)N[C@H]1[C@H]([C@H](O)[C@H](O)CO)OC(C(=O)NCc2ccccc2F)=C[C@@H]1NC(=N)N | 0.24 µM | 0.26 µM | 0.89 µM | –
10 | CC[C@H](C)[C@H](NC(=O)C1=C[C@H](O)[C@@H](NC(C)=O)[C@H]([C@H](O)[C@H](O)CO)O1)C(=O)O | > 1000 µM | 939 µM | 790 µM | –
11 | CC(=O)N[C@H]1[C@H]([C@H](O)[C@H](O)CO)OC(C(=O)N[C@H](C(=O)O)C(C)C)=C[C@@H]1O | > 1000 µM | 793 µM | 688 µM | –
12 | CCOC(=O)C1=C[C@@H](OC(CC)CC)[C@H](NC(C)=O)[C@@H](N)C1.O=P(O)(O)O [OSELTAMIVIR PHOSPHATE] | – | – | – | Cmax [8]: 30 ng/mL; half-life [9]: 1.6 h; Vd [10]: 1.3 L/kg; clearance [11]: 25 mL/min/kg; bioavailability [13]: 4.3%; half-life [14]: 10.6 h; Tmax [12]: 4 h
13 | COc1ccc(CNC(=O)C2=C[C@H](O)[C@@H](NC(C)=O)[C@H]([C@H](O)[C@H](O)CO)O2)cc1 | > 1000 µM | > 1000 µM | 858 µM | –
14 | CC(=O)N[C@H]1[C@H]([C@H](O)[C@H](O)CO)OC(C(=O)N2CCOCC2)=C[C@@H]1O | 98.9 µM | 66.7 µM | 52.9 µM | –
15 | CC(=O)N[C@H]1[C@H]([C@H](O)[C@H](O)CO)OC(C(=O)N[C@@H](CCC(=O)O)C(=O)O)=C[C@@H]1NC(=N)N | 0.45 µM | 0.16 µM | 0.81 µM | –
16 | CC(=O)N[C@H]1[C@H]([C@H](O)[C@H](O)CO)OC(C(=O)NCC(=O)O)=C[C@@H]1N | 13.9 µM | 8.67 µM | 16.7 µM | –
17 | CC(=O)N[C@H]1[C@H]([C@H](O)[C@H](O)CO)OC(C(=O)NCc2ccccc2)=C[C@@H]1O | 143 µM | 822 µM | 707 µM | –
18 | CC(=O)N[C@H]1[C@H]([C@H](O)[C@H](O)CO)OC(C(=O)N[C@@H](CC(C)C)C(=O)O)=C[C@@H]1N | 159 µM | 669 µM | 647 µM | –
19 | CC(=O)N[C@H]1[C@H]([C@H](O)[C@H](O)CO)OC(C(=O)N[C@@H](CC(C)C)C(=O)O)=C[C@@H]1NC(=N)N | 5.11 µM | 3.51 µM | 22.5 µM | –
20 | CC(=O)N[C@H]1[C@H]([C@H](O)[C@H](O)CO)OC(C(=O)N[C@@H](C)C(=O)O)=C[C@@H]1NC(=N)N | 0.1 µM | 0.063 µM | 0.41 µM | –
21 | CC(=O)N[C@H]1[C@H]([C@H](O)[C@H](O)CO)OC(C(=O)NCc2cccc(F)c2)=C[C@@H]1NC(=N)N | 0.09 µM | 0.001 µM | 0.013 µM | Cmax [8]: 260 nM; Vd [15]: 0.23 L/kg; clearance [16]: 5.83 mL/min/kg; MRT [17]: 0.65 h; AUC(0-t) at 8 h [18]: 5380 ng·h/mL; half-life [19]: 0.69 h; Cmax [20]: 8800 ng/mL; bioavailability [13]: 1.41%; MRT [21]: 6.29 h; AUC(0-t) at 8 h [22]: 378 ng·h/mL; half-life [14]: 2.96 h; Tmax [12]: 1 h
22 | CC(=O)N[C@H]1[C@H]([C@H](O)[C@H](O)CO)OC(C(=O)NCCC(=O)O)=C[C@@H]1NC(=N)N | 0.36 µM | 0.07 µM | 0.5 µM | –
23 | CC(=O)N[C@H]1[C@H]([C@H](O)[C@H](O)CO)OC(C(=O)NCc2ccc(F)cc2)=C[C@@H]1NC(=N)N | – | – | – | inhibition [4]: 54.8%
24 | CC(=O)N[C@H]1[C@H]([C@H](O)[C@H](O)CO)OC(C(=O)N[C@H](C(=O)O)C(C)C)=C[C@@H]1N | 2.25 µM | 4.3 µM | 5.15 µM | –
25 | CC(=O)N[C@H]1[C@H]([C@H](O)[C@H](O)CO)OC(C(=O)N2CCC(C(=O)O)CC2)=C[C@@H]1N | 6.33 µM | 5.76 µM | 5.86 µM | –
